The text below walks through data of ChEMBL document CHEMBL1155315, “Towards to hENT1-nucleoside transporter selective imaging agents. Synthesis and in vitro evaluation of the radiolabeled SAENTA analogues” (Bioorg Med Chem Lett, 2009).

In experiment [1] the target is T1, Equilibrative nucleoside transporter 1 (Homo sapiens, UniProt Q99808).
T1 sequence (Q99808 whole entry): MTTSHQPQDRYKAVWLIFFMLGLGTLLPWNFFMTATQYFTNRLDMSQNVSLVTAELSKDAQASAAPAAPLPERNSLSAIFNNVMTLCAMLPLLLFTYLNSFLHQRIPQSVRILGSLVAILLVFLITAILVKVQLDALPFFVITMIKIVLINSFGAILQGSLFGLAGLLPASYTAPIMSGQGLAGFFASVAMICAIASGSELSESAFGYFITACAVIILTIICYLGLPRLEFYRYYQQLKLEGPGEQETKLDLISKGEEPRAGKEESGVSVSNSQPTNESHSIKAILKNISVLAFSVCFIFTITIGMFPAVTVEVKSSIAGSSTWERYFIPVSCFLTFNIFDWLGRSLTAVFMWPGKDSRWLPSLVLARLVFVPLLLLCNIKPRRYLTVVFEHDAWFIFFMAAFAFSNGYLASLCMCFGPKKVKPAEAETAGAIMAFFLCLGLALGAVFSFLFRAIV
The experiment in a line: Displacement of SAENTA-fluorescein from human ENT1 in HL60 cells by flow cytometry. It is filed as cell-based, HL-60. Put shortly: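 HL60 cells were preincubated with the inhibitor, then exposed to 50 nM SAENTA-fluorescein and analysed by flow cytometry (example inhibitor levels 5, 25 and 50 nM). IC50 is the concentration inhibiting 50% of SAENTA-fluorescein binding, from nonlinear regression of inhibitor concentration–fluorescence curves. Ki = IC50/(1+[S]/KD), using the SAENTA-fluorescein concentration and KD.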
On the technique in general: In flow cytometry, cells or beads pass a laser one at a time.

Experiment [2] has as its target T2, Equilibrative nucleoside transporter 1 (Homo sapiens) (UniProt Q99808).
T2 sequence (whole entry): T1 sequence (Q99808 whole entry)
In words: (§1) Binding affinity to human ENT1 in HL60 cells by flow cytometry. Type of experiment: cell-based. To be noted: HL-60. The essentials: (§2)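 Apparent KD and Bmax of SAENTA-fluorescein on each cell line, from flow-cytometric binding over a range of SAENTA-fluorescein concentrations. Specific binding is total minus nonspecific fluorescence, with nonspecific fluorescence measured in the presence of 7.2 μM NBMPR. Saturation parameters come from curve fitting; Bmax is given as mean fluorescence units per 10^4 cells.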

The target in experiment [3] is T1, Equilibrative nucleoside transporter 1. Described as §1. Type of experiment: cell-based, HL-60. The essentials:
as §2

Experiment [4] has as its target T2, Equilibrative nucleoside transporter 1 (Homo sapiens). The experiment in a line: (§3) Binding affinity to human ENT1 in Capan1 cells by flow cytometry. Type of experiment: cell-based. To be noted: CAPAN-1. Put shortly: as §2
For experiment [5], the target named is T1, Equilibrative nucleoside transporter 1. The experiment is described as §3. Type of experiment: cell-based, CAPAN-1. Put shortly:
as §2

Experiment [6] addresses T2, Equilibrative nucleoside transporter 1 (Homo sapiens). The experiment in a line: (§4) Binding affinity to human ENT1 in panc1 cells by flow cytometry. It is filed as cell-based. Put shortly: as §2
In experiment [7] the target is T1, Equilibrative nucleoside transporter 1. The experiment is described as §4. It is filed as cell-based. Put shortly: as §2
The target of experiment [8] is T2, Equilibrative nucleoside transporter 1 (Homo sapiens). In words: (§5) Binding affinity to human ENT1 in MIA-PaCa2 cells by flow cytometry. Type of experiment: cell-based. The essentials:
as §2

Experiment [9] concerns the target T1, Equilibrative nucleoside transporter 1. Described as §5. Type of experiment: cell-based. Put shortly:
as §2

The target of experiment [10] is T2, Equilibrative nucleoside transporter 1 (Homo sapiens). In words: (§6) Binding affinity to human ENT1 in BX-PC3 cells by flow cytometry. It is filed as cell-based. The following applies: BXPC-3. Put shortly: as §2
Experiment [11] deals with T1, Equilibrative nucleoside transporter 1. The description is as §6. Type of experiment: cell-based, BXPC-3. Put shortly: as §2
For experiment [12], the target named is T2, Equilibrative nucleoside transporter 1 (Homo sapiens). The experiment in a line: (§7) Binding affinity to human ENT1 in SK-PC1 cells by flow cytometry. It is filed as cell-based. The essentials: as §2
For experiment [13], the target named is T1, Equilibrative nucleoside transporter 1. The experiment is described as §7. Type of experiment: cell-based. Put shortly: as §2

On to `O=C(CCCCCNC(=O)c1cccc(I)c1)NCCSC[C@H]1O[C@@H](n2cnc3c(NCc4ccc([N+](=O)[O-])cc4)ncnc32)[C@H](O)[C@@H]1O`, for which, in experiment [1], the IC50 was 1.4 nM and the inhibition constant (Ki) came to 0.018 nM.

`O=C(CCCCCNC(=O)c1ccc(F)cc1)NCCSC[C@H]1O[C@@H](n2cnc3c(NCc4ccc([N+](=O)[O-])cc4)ncnc32)[C@H](O)[C@@H]1O`: in experiment [1], the IC50 was 5.1 nM and affinity was put at a Ki of 0.064 nM.

Regarding `O=C(CCCCCNC(=O)c1ccc2c(c1)C(=O)OC21c2ccc(O)cc2Oc2cc(O)ccc21)NCCSC[C@H]1O[C@@H](n2cnc3c(NCc4ccc([N+](=O)[O-])cc4)ncnc32)[C@H](O)[C@@H]1O`, the Bmax turned out to be 21.1 MFU in experiment [2]; 9.5 MFU in experiment [4]; 49.8 MFU in [6]; 30.7 MFU in [8]; 6.7 MFU in [10]; 2.6 MFU in experiment [12]. The Kd in experiment [3] amounted to 0.26 nM; in experiment [5] it was 0.32 nM; in experiment [7], 3.8 nM; in experiment [9] it was 0.91 nM; in [11], 0.36 nM; in [13], 0.4 nM.

For orientation: IC50 means the concentration that inhibits the measured activity by half. Read a high IC50 as lower potency. As usually defined, the Ki is a measure of affinity in units of concentration, obtained from inhibition or displacement. A lower Ki goes with higher affinity. As a reminder, the Kd is a measure of binding affinity in units of concentration.
